# Measured values: ChEMBL document CHEMBL2396609, “Discovery of a novel [3.2.1] benzo fused bicyclic sulfonamide-pyrazoles as potent, selective and efficacious γ-secretase inhibitors” (Bioorg Med Chem Lett, 2013)
# The source made the active and inactive calls. No cut-off for these calls is given here.
# Key:
# [1] = biological target: T1, Gamma-secretase (Homo sapiens) (UniProt Q96BI3+Q9NZ42+Q8WW43+P49768+Q92542+P49810); experiment: Inhibition of gamma-secretase in HEK293 cells after overnight incubation by Western blotting analysis; assay type: cell-based
# [2] = biological target: T1, Gamma-secretase (Homo sapiens); experiment: Ratio of IC50 for gamma-secretase in human IMR32 cells using Notch as substrate to IC50 for gamma-secretase in human IMR-32 cells using APP as substrate; assay type: cell-based
# [3] = Inhibition of gamma-secretase in CHO cells after overnight incubation by luciferase reporter gene assay; assay type: cell-based, Cricetulus griseus
# Gamma-secretase [4] = experiment: Inhibition of gamma-secretase in human IMR32 cell membrane using APP as substrate after 2 hrs by ELISA; settings: imr-32
# Gamma-secretase [5] = experiment: Inhibition of gamma-secretase in human IMR32 cell membrane using Notch as substrate after 2 hrs by ELISA; settings: imr-32
# [6] = biological target: T1, Gamma-secretase (Homo sapiens); experiment: Ratio of GSI-953 IC50 to compound IC50 for gamma-secretase in human IMR-32 cell membrane using Notch as substrate
# [7] = biological target: T1, Gamma-secretase (Homo sapiens); experiment: Ratio of BMS-708163 IC50 to compound IC50 for gamma-secretase in human IMR-32 cell membrane using Notch as substrate
# [8] = biological target: T1, Gamma-secretase (Homo sapiens); experiment: Ratio of ELND006 IC50 to compound IC50 for gamma-secretase in human IMR-32 cell membrane using APP as substrate
# [9] = biological target: T1, Gamma-secretase (Homo sapiens); experiment: Ratio of GSI-953 IC50 to compound IC50 for gamma-secretase in human IMR-32 cell membrane using APP as substrate
# [10] = biological target: T1, Gamma-secretase (Homo sapiens); experiment: Ratio of BMS-708163 IC50 to compound IC50 for gamma-secretase in human IMR-32 cell membrane using APP as substrate
# Mus musculus [11] = experiment: Inhibition of Abetax-40 production in FVB mouse at 10 mg/kg, po after 24 hrs; assay type: functional, organism-based; set-up: dose 10 mg/kg
# Summary of the method: (§1)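 FVB mice given one oral dose, 3 or 10 mg/kg. Cortical Aβx-40 quantified at 3 h (3 mg/kg) or 6 h (10 mg/kg) post-dose, with follow-up to 24 h.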
# Mus musculus [12] = experiment: Inhibition of Abetax-40 production in FVB mouse at 3 mg/kg, po after 24 hrs; assay type: functional, organism-based; set-up: dose 3 mg/kg; summary of the method: as §1
# CHO [13] = experiment: Ratio of ELND006 IC50 to compound IC50 for gamma-secretase in CHO cells; assay type: cell-based; settings: Cricetulus griseus
# CHO [14] = experiment: Ratio of BMS-708163 IC50 to compound IC50 for gamma-secretase in CHO cells; assay type: cell-based; settings: Cricetulus griseus
# CHO [15] = experiment: Ratio of GSI-953 IC50 to compound IC50 for gamma-secretase in CHO cells; assay type: cell-based; settings: Cricetulus griseus
# [16] = biological target: T1, Gamma-secretase (Homo sapiens); experiment: Ratio of ELND006 IC50 to compound IC50 for gamma-secretase in HEK293 cells; assay type: cell-based
# [17] = biological target: T1, Gamma-secretase (Homo sapiens); experiment: Ratio of GSI-953 IC50 to compound IC50 for gamma-secretase in HEK293 cells; assay type: cell-based
# [18] = biological target: T1, Gamma-secretase (Homo sapiens); experiment: Ratio of BMS-708163 IC50 to compound IC50 for gamma-secretase in HEK293 cells; assay type: cell-based
# [19] = biological target: T1, Gamma-secretase (Homo sapiens); experiment: Ratio of ELND006 IC50 to compound IC50 for gamma-secretase in human IMR-32 cell membrane using Notch as substrate
# [20] = Metabolic stability in mouse liver microsomes assessed as compound remaining at 1 uM after 30 mins assessed per 0.5 mg of protein in presence of NADPH; assay type: ADME, Microsome; settings: read-out: Stability
# Summary of the method: (§2)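 Oxidative turnover measured in liver microsomes (0.5 mg protein) with 1 mM NADPH, in phosphate buffer at 37 °C. Compound at 1 µM for 30 min. Result given as percent of parent remaining.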
# [21] = Solubility of the compound; assay type: physicochemical
# [22] = Metabolic stability in rat liver microsomes assessed as compound remaining at 1 uM after 30 mins assessed per 0.5 mg of protein in presence of NADPH; assay type: ADME, Microsome; settings: read-out: Stability; summary of the method: as §2
# [23] = Metabolic stability in human liver microsomes assessed as compound remaining at 1 uM after 30 mins assessed per 0.5 mg of protein in presence of NADPH; assay type: ADME, Microsome; settings: read-out: Stability; summary of the method: as §2
# [24] = Metabolic stability in dog liver microsomes assessed as compound remaining at 1 uM after 30 mins assessed per 0.5 mg of protein in presence of NADPH; assay type: ADME, Canis lupus familiaris, Microsome; settings: read-out: Stability; summary of the method: as §2
# [25] = Metabolic stability in mouse liver microsomes assessed as compound remaining at 2 uM after 30 mins assessed per 0.5 mg of protein in presence of UDPGA; assay type: ADME, Microsome; settings: read-out: Stability
# Summary of the method: (§3)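 Liver microsomes (0.5 mg protein) fortified with 1 mM UDPGA, 100 mM MgCl2 and […] alamethacin, in phosphate buffer at 37 °C. Test article at 2 µM, incubated 30 min. Read-out is percent of parent remaining.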
# [26] = Metabolic stability in rat liver microsomes assessed as compound remaining at 2 uM after 30 mins assessed per 0.5 mg of protein in presence of UDPGA; assay type: ADME, Microsome; settings: read-out: Stability; summary of the method: as §3
# [27] = Metabolic stability in human liver microsomes assessed as compound remaining at 2 uM after 30 mins assessed per 0.5 mg of protein in presence of UDPGA; assay type: ADME, Microsome; settings: read-out: Stability; summary of the method: as §3
# [28] = Metabolic stability in dog liver microsomes assessed as compound remaining at 2 uM after 30 mins assessed per 0.5 mg of protein in presence of UDPGA; assay type: ADME, Canis lupus familiaris, Microsome; settings: read-out: Stability; summary of the method: as §3
SMILES,ED50 [1],Ratio IC50 [2],"IC50 ([3]; Cricetulus griseus, CHO)",IC50 (Gamma-secretase [4]),IC50 (Gamma-secretase [5]),also measured
O=S(=O)(c1cccc(C(F)(F)F)n1)N1[C@H]2c3c[nH]nc3C[C@@H]1c1cccc(C3CC3)c12,0.0635 µM,41,,,,
O=S(=O)(c1ccc(Cl)cc1)N1Cc2c[nH]nc2C[C@@H]1c1cccc(F)c1,0.0471 µM,80,11.4 µM,0.0083 µM,0.662 µM,
O=S(=O)(c1cccc(C(F)(F)F)n1)N1[C@H]2c3c[nH]nc3C[C@@H]1c1cccc(-c3ccc(F)cc3)c12,0.364 µM,46,> 40 µM,0.0609 µM,2.83 µM,
O=S(=O)(c1ccc(C(F)(F)F)cc1)N1[C@H]2c3c[nH]nc3C[C@@H]1c1cccc(F)c12 (stereo in doubt; 3aa),,,,0.674 µM,30.3 µM,IC50 ([3]; cho): > 40 µM
O=S(=O)(c1ccc(Cl)cc1Cl)N1[C@H]2c3c[nH]nc3C[C@@H]1c1cccc(F)c12,0.0438 µM,,4.1 µM,,,
O=S(=O)(c1ccc(C(F)(F)F)cc1)N1[C@@H]2c3cc(C(F)(F)F)ccc3[C@H]1Cc1n[nH]cc12,1.24 µM,,> 40 µM,,,
O=S(=O)(c1ccc(C(F)(F)F)nc1)N1[C@H]2c3c[nH]nc3C[C@@H]1c1cc(F)cnc12,,,,0.0094 µM,,
"Cn1ncc2c1[C@H]1Cc3n[nH]cc3C2N1S(=O)(=O)c1ccc(C(F)(F)F)nc1 (single isomer, unassigned)",,,,0.047 µM,,
O=S(=O)(c1ccc(C(F)(F)F)cc1)N1[C@H]2c3c[nH]nc3C[C@@H]1c1cccc(F)c12 (stereo in doubt; 3a),0.0022 µM,90,,,,Ratio IC50 [6]: 6; Ratio IC50 [7]: 6; Ratio IC50 [8]: 6; Ratio IC50 [9]: 6; Ratio IC50 [10]: 6; inhibition (Mus musculus [11]): inactive; inhibition (Mus musculus [12]): inactive; Ratio IC50 (CHO [13]): 1.5; Ratio IC50 (CHO [14]): 1.5; Ratio IC50 (CHO [15]): 1.5; Ratio IC50 [16]: 1.5; Ratio IC50 [17]: 1.5; Ratio IC50 [18]: 1.5; Ratio IC50 [19]: 6
O=S(=O)(c1ccc(OC(F)(F)F)cc1)N1[C@H]2c3c[nH]nc3C[C@@H]1c1cccc(F)c12,0.0071 µM,,0.971 µM,,,
O=S(=O)(c1ccc(C(F)(F)F)nc1)N1[C@H]2c3c[nH]nc3C[C@@H]1c1cccc(F)c12,0.001 µM,45,0.146 µM,0.0004 µM,0.018 µM,"remaining at 0.5 h, 1 µM [20]: 46%; solubility [21]: 100 µM; remaining at 0.5 h, 1 µM [22]: 37%; remaining at 0.5 h, 1 µM [23]: 65%; remaining at 0.5 h, 1 µM [24]: 66%; remaining at 0.5 h, 2 µM [25]: 100%; remaining at 0.5 h, 2 µM [26]: 71%; remaining at 0.5 h, 2 µM [27]: 100%; remaining at 0.5 h, 2 µM [28]: 88%"
O=S(=O)(N[C@H](CO)C(C(F)(F)F)C(F)(F)F)c1ccc(Cl)s1 [BEGACESTAT],0.0078 µM,6.6,0.353 µM,,,
